Screens: PubChem BioAssay, The Scripps Research Institute Molecular Screening Center
Most compounds without a hit are left out; they make up all but 4.5% or so of the library.
OX1R antag-1: human HCRTR1 antagonism; O43613; CHO/OX1R cells, Fluo-8 calcium fluorescence, orexin A; inhibition, % at 5 µM; actives 0.43% (n = 330,000); AID 434989;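 active = inhibition above its plate's threshold, mean inhibition of all tested compounds on the plate plus 3 SD, cut at about 37% in these data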
Target sequence (O43613 whole entry, looked up): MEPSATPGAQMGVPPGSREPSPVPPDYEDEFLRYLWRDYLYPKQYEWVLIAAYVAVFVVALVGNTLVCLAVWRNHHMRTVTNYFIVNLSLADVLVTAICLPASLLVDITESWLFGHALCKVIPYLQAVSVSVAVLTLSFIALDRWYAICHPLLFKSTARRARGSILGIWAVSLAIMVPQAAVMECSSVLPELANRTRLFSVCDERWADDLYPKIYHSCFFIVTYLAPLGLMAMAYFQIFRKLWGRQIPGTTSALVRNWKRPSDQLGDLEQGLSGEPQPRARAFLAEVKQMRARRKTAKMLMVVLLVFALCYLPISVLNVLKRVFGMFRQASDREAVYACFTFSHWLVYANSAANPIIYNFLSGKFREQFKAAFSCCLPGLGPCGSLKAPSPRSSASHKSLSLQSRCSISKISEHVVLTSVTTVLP
TAAR1 antag: antagonists of human TAAR1. actives 1.5% (n = 360,000). AID 624466. inhibition, % at 3 µM. CHO RD-HGA16 TAAR1, Fluo-8 calcium fluorescence, antagonist;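 active = inhibition above a per-plate cutoff, the mean inhibition of test compounds on that plate plus 3 SD, cut at about 49% in these data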
Target sequence (Q96RJ0 whole entry, looked up): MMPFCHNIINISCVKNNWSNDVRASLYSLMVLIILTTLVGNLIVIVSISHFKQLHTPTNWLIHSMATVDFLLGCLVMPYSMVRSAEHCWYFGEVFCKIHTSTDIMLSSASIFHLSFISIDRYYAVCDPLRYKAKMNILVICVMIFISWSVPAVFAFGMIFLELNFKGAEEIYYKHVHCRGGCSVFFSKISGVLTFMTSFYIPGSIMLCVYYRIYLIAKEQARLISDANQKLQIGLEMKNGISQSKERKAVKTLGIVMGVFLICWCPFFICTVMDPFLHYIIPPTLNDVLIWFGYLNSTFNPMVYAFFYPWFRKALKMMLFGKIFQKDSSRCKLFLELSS
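Test system: hTAAR1-expressing CHO RD-HGA16 cells, Gα16-coupled; Probe or stimulus: EC80 β-phenethylamine stimulus; Compound dosing: single nominal final test compound concentration of 3 µM; Timing: 140 s kinetic read after compound, 140 s after agonist; Signal: Fluo-8 calcium-sensitive fluorescence; Measure: % inhibition of agonist calcium response; Controls: DMSO and EC80 PEA controls.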
GPR7 antag: human neuropeptides B/W receptor 1 antagonism. GPR7-expressing cells, fluorescence antagonist assay. inhibition, % at 4.4 µM. actives 1.1% (n = 290,000). AID 1861; in the data active = inhibition above about 16%, passing the limit was not always enough;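 note: cells stimulated with the agonist NPW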
OX1R antag-2: OX1R (human) antagonism. OX1R-expressing cells, FRET antagonist read-out. actives 1.8% (n = 330,000). O43613. inhibition, % at 6.6 µM. AID 485270; in the data active = inhibition mostly above about 38%, no sharp cut-off; inactive = mostly below about 40%
TAAR1 agonist: human TAAR1 agonism; Q96RJ0; CHO RD-HGA16 TAAR1, Fluo-8 calcium fluorescence; vehicle wells 0%, saturating PEA agonist 100%; activation, % at 3 µM; actives 0.99% (n = 360,000);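 active = activation above the mean activation of all test compounds in the run plus 3 SD, cut at about 38% in these data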
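System: CHO-derived RD-HGA16 cells with stable Gα16 and human TAAR1. Times: 17-24 h plating, Fluo-8 75 min 37 °C, 30 min RT. Measured by: calcium-sensitive Fluo-8 signal, excitation 470-495, emission 515-575 nm. Read-out basis: % activation relative to PEA EC100 response. Control set: DMSO and PEA EC100. Repeats: no replicates (n 1).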
CHO parental Ca: counter-screen for OX1R antagonists: effect in parental CHO cells. actives 0.63% (n = 330,000). AID 463079. parental CHO-K1, ATP-induced calcium, Fluo-8 fluorescence. inhibition, % at 5.6 µM;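 active = inhibition above that plate's mean sample inhibition plus 3 SD, cut at about 26% in these data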
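Assay system – parental CHO cells · Reagent – ATP stimulus · Detection – intracellular calcium via Fluo-8 no-wash fluorescent dye · Evaluation – percent inhibition of ATP-evoked calcium rise, normalized to controls · Controls – ATP wells versus no-ATP DMSO wells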
Large screens that a line does not name were inactive.

C=CCN1CC(COCCCC)Oc2ccc(Cl)cc2S1(=O)=O (stereo not drawn)	none (no result: OX1R antag-1, GPR7 antag, OX1R antag-2, CHO parental Ca)
COc1ccccc1C(CNC(=O)c1cccc(S(=O)(=O)NCc2ccccc2)c1)N(C)C (stereo not drawn)	none (no result: GPR7 antag)
COc1ccc(C2=CC(=O)N(Nc3ccccc3)C2=O)cc1	none
COc1ccc(-c2cc(NC=O)c3ncc(-c4ccc(C(C)=O)cc4)n3c2)cn1	TAAR1 antag 53 (no result: OX1R antag-1, GPR7 antag, OX1R antag-2, CHO parental Ca)
Cc1ccc([C@H]2C(C(=O)O)=CC[C@@H](c3ccc(C)cc3)N2S(=O)(=O)c2ccccc2C)cc1	OX1R antag-2 45 (no result: GPR7 antag)
Cc1nn(-c2ccccc2)c(C)c1NC(=O)COC(=O)c1cccc(OC(F)F)c1	TAAR1 antag 55 (no result: GPR7 antag)
COc1ccc(Cc2nnc(NC(=O)c3cccc([N+](=O)[O-])c3C)s2)cc1	TAAR1 agonist 61
CC(C(=O)NCc1ccccc1Cl)N1C(=O)c2ccccc2C1=O (stereo not drawn)	none
CC(C)NC1=C(Cl)C(=O)c2ccccc2C1=O	OX1R antag-2 43
O=C(COc1ccccc1)Nc1cccc2c1CCCC2	none
CCC(CC)c1nnc(NC(=O)c2ccc3ccccc3n2)s1	OX1R antag-2 49.5
CCCc1c(-c2cccc(Br)c2)ncn1CCc1ccccc1OC	none (no result: OX1R antag-1, GPR7 antag, OX1R antag-2, CHO parental Ca)
CCc1nnc(N/N=C/c2ccc(N3CCC(C)CC3)c([N+](=O)[O-])c2)n1N	OX1R antag-2 60
CCC(=O)Nc1ccccc1C(=O)OCC(=O)c1ccc2ccccc2c1	GPR7 antag 19
COc1ccc(-c2[nH]c3ccccc3c2SCCNC(=O)c2cc3ccccc3oc2=O)cc1	OX1R antag-2 42.4
COc1ccccc1N1CCN(C(=O)CCCN2C(=O)c3cccc4cccc(c34)C2=O)CC1	TAAR1 antag 50
CN1CCN(S(=O)(=O)c2ccc([N+](=O)[O-])cc2)CC1	OX1R antag-2 31
CC1Cc2ccccc2N1C(=O)CSc1nc2c(c(=O)n(C)c(=O)n2C)n1Cc1ccccc1 (stereo not drawn)	TAAR1 antag 52
CC(=O)n1cc([C@H]2C=C(C(=O)N3CCN(Cc4ccccc4)CC3)O[C@@H](OCCCCO)C2)c2ccccc21	none (no result: TAAR1 antag, TAAR1 agonist)
CCOC(=O)N1CCN(C(=O)CSCC(=O)Nc2nc(-c3ccc(-c4ccccc4)cc3)cs2)CC1	OX1R antag-1 53, TAAR1 antag 70, OX1R antag-2 48, CHO parental Ca 91
Cc1cc(N2CCCC2=O)cc(C)c1S(=O)(=O)NCCOc1ccc(C(C)(C)C)cc1	OX1R antag-1 67, OX1R antag-2 70, CHO parental Ca 41
Cc1ccc([C@@H]2CC=C(C(=O)O)[C@H](c3ccccc3)N2S(=O)(=O)c2ccccc2C)cc1	OX1R antag-2 54 (no result: GPR7 antag)
CNC(=S)NN=C(C)CCCC(C)=NNC(=S)NC	none (no result: OX1R antag-1, GPR7 antag, OX1R antag-2, CHO parental Ca)
CCOc1ccccc1N1CCN(C(=O)c2cccc(-c3ccc(O)cc3)c2)CC1	TAAR1 antag 51.3
N#Cc1cccc(NC(=O)COC(=O)Cn2nc(-c3ccccc3)oc2=O)c1	none (no result: GPR7 antag)
Cc1cccc(Cn2cc(SCC(=O)Nc3nccs3)c3ccccc32)c1	OX1R antag-2 34
N#Cc1ccccc1N=C1CCCN1Cc1ccccc1	none
CC1CCN(CCCOc2ccc(Br)cc2Cl)CC1	TAAR1 agonist 39
CCCN1/C(=C2/SC(=S)N(CC)C2=O)C=Cc2ccccc21	none
Cc1nc(NC(=O)c2oc3ccccc3c2C)sc1C(=O)N(C)C	OX1R antag-2 54
CC(C)NS(=O)(=O)c1ccc(NC(=O)CCc2ccccc2)cc1	none
CC(C)(C)NC(=O)c1ccc2nsnc2c1	OX1R antag-2 67
COc1ccc(CCNCc2cc(C)n(-c3ccc(OC)cc3)c2C)cc1	TAAR1 agonist 45
O=C(NC1CCCc2ccccc21)c1ccccc1 (stereo not drawn)	none
Cc1ccc(C)c(C(=O)OCC(=O)Nc2cccc(S(=O)(=O)N3CCCCC3)c2)c1	OX1R antag-1 53.7 (no result: GPR7 antag)
C[C@H](CO)N1C[C@H](C)[C@@H](CN(C)Cc2ccc3c(c2)OCO3)Oc2ccc(NC(=O)Cn3cnnn3)cc2C1=O	none (no result: GPR7 antag)
COc1ccc(-c2cc(C(F)F)n3ncc(C(=O)N4CCc5ccccc54)c3n2)cc1	none
CC1(C(=O)Nc2ccc3[nH]ncc3c2)CCN1C(=O)Cc1ccc(-c2ccccc2)cc1 (stereo not drawn)	TAAR1 antag 50 (no result: OX1R antag-1, GPR7 antag, OX1R antag-2, CHO parental Ca)
Cc1cc(C)nc(NC(=O)/C=C/c2ccccc2Cl)c1	none
COc1cccc(CNC(=O)c2cc(S(=O)(=O)N3CCOCC3)cn2C)c1	none
CCOC(=O)c1c(CN2CCN(C)CC2)n(C)c2cc(Br)c(OC)cc12	GPR7 antag 19
COc1cc(/C=C2\SC(=S)N(CCC(=O)Nc3ccccc3)C2=O)cc(OC)c1OC	none
O=C1C(Cl)=C(Nc2ccccc2)C(=O)c2ccccc21	none
COC(=O)CCCC1=CC2=CC(=O)C(C)(OC(=O)c3cccs3)C(=O)C2=CN1CCCOC(C)C (stereo not drawn)	OX1R antag-2 63 (no result: GPR7 antag)
COc1cccc(CN(C)C(=O)[C@H]2O[C@@H](n3cnc4c(=O)[nH]c(N)nc43)[C@H](O)[C@@H]2O)c1	none (no result: OX1R antag-1, GPR7 antag, OX1R antag-2, CHO parental Ca)
COc1ccccc1-c1nnc(C2CCN(S(=O)(=O)c3ccccc3[N+](=O)[O-])CC2)o1	none
CCOc1ccc2[nH]c(C(=O)N/N=C/c3cc(OC)c(OC)c(OC)c3)cc2c1	none
Cc1nnc(N/N=C/c2cc([N+](=O)[O-])c(N3CCC(C)CC3)cc2N2CCC(C)CC2)n1N	OX1R antag-2 146
Nc1nc2n(n1)C(c1cccc(Cl)c1)CC(c1ccc(F)cc1)N2 (stereo not drawn)	GPR7 antag 18.6
Cc1ccc(NC(=O)c2nc[nH]c2C(=O)NCCCCCNC(=O)OC(C)(C)C)cc1	none (no result: GPR7 antag)
O=C(c1cc(O)c(O)c([N+](=O)[O-])c1)c1ccccc1F	OX1R antag-2 39 (no result: GPR7 antag)
CCOC(=O)C1(Cc2ccccc2)CCN(Cc2cccc3c2OCO3)CC1	OX1R antag-2 72
COc1cccc(OC)c1C(=O)Nc1ccc(Br)c(C(=O)c2ccccc2)c1	TAAR1 antag 52.9
Cc1c(N2C(=O)/C(=C\c3ccc(N(C)C)cc3)N(C)C2=S)c(=O)n(-c2ccccc2)n1C	OX1R antag-2 64.4
CCCCC1O[C@@H](C)[C@@H]2CN3CCc4c([nH]c5ccccc45)[C@@H]3C[C@@H]2N1C (stereo partly drawn)	none (no result: OX1R antag-1, GPR7 antag, OX1R antag-2, CHO parental Ca)
COc1cc(CNC(=O)c2cc(-c3cc(F)ccc3OCC3CCCO3)n[nH]2)cc(OC)c1 (stereo not drawn)	TAAR1 antag 53 (no result: OX1R antag-1, GPR7 antag, OX1R antag-2, CHO parental Ca)
O=C(NNC(=O)C1CCCC1)c1cc([N+](=O)[O-])cc([N+](=O)[O-])c1	OX1R antag-2 38 (no result: GPR7 antag)
COc1cc(/C=N/Nc2snc(SC)c2C#N)ccc1O	OX1R antag-2 81
COc1ccccc1CCC(=O)N(Cc1ccccc1)c1c(N)n(Cc2ccccc2)c(=O)[nH]c1=O	none
CC(C)(O)C(=O)N=Nc1c(O)[nH]c2ccccc12	none
